In brackets after ≈: the same amount, converted by molar mass. Activity calls are given as the source filed them. No cut-off for these calls is given here. Positions of bridges follow the written chain, without caps; N, C: chain ends. Residues, ends and D or L forms follow the SMILES beside them.
What was measured:
[1] = system: Salmonella enterica subsp. enterica serovar Heidelberg; experiment: Antibacterial activity against Salmonella heidelberg ATCC 8326 up to 250 uM after 24 hrs by liquid growth inhibition assay; type: functional
Procedure, shortened: (§1)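 Liquid broth microdilution in LB. Peptide stocks were made in 20% methanol/water (1 or 2.5 mM), then serially doubled in water to final 0.01–100 or 0.5–250 µM. Inoculum was diluted to OD620 0.02–0.05. Plates ran 24 h at 37 °C and were read at OD620. MIC was the lowest concentration giving 100% growth inhibition (0.05 AU). Triplicate wells, three repeat experiments.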

[2] = system: Salmonella enteritidis; experiment: Antibacterial activity against Salmonella enteritidis AFLB 11 up to 250 uM after 24 hrs by liquid growth inhibition assay; type: functional, organism-based; conditions: Salmonella enterica subsp. enterica serovar Enteritidis; procedure, shortened: as §1
[3] = system: Salmonella enterica subsp. enterica serovar Choleraesuis; experiment: Antibacterial activity against Salmonella choleraesuis ATCC 10708 up to 250 uM after 24 hrs by liquid growth inhibition assay; type: functional
[4] = system: Salmonella paratyphi; experiment: Antibacterial activity against Salmonella paratyphi up to 250 uM after 24 hrs by liquid growth inhibition assay; type: functional, organism-based; conditions: Salmonella enterica subsp. enterica serovar Paratyphi A
[5] = Cytotoxicity against human MCF7 cells assessed as cell viability at 0.3 to 100 uM after 24 hrs by MTT assay; type: cell-based; conditions: read-out: Activity
Procedure, shortened: (§2)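 MTT assay. MDA-MB-435 cells were kept in RPMI 1640 and MCF7 cells in DMEM, both with 10% FBS, penicillin and streptomycin, at 37 °C and 5% CO2. Cells were seeded at 1×10^4/well and grown 24 h. Samples came from 1 mM stocks in 10% DMSO/water, twofold diluted to 0.3125–100 µM, and applied for 24 h. MTT (5 mg/mL) was added for 3.5 h, then DMSO solubilization and A570. Viability is relative to untreated cells; triplicate, mean.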

[6] = system: Salmonella typhimurium; experiment: Antibacterial activity against Salmonella Typhimurium AFLB 25 up to 250 uM after 24 hrs by liquid growth inhibition assay; type: functional, organism-based; conditions: Salmonella enterica subsp. enterica serovar Typhimurium; procedure, shortened: as §1
[7] = system: Salmonella enterica subsp. enterica serovar Newport; experiment: Antibacterial activity against Salmonella newport clinical isolate up to 250 uM after 24 hrs by liquid growth inhibition assay; type: functional; procedure, shortened: as §1
[8] = system: Escherichia coli; experiment: Antibacterial activity against Escherichia coli DH5alpha up to 250 uM after 24 hrs by liquid growth inhibition assay; type: functional, organism-based; conditions: DH5[alpha]; procedure, shortened: as §1
[9] = system: Salmonella typhimurium; experiment: Antibacterial activity against Salmonella Typhimurium ATCC 13311 up to 250 uM after 24 hrs by liquid growth inhibition assay; type: functional, organism-based; conditions: Salmonella enterica subsp. enterica serovar Typhimurium; procedure, shortened: as §1
[10] = system: Staphylococcus aureus; experiment: Antibacterial activity against Staphylococcus aureus ATCC 6538; type: functional, organism-based
[11] = system: Salmonella enteritidis; experiment: Antibacterial activity against Salmonella enteritidis PT8 up to 250 uM after 24 hrs by liquid growth inhibition assay; type: functional, organism-based; conditions: Salmonella enterica subsp. enterica serovar Enteritidis; procedure, shortened: as §1
[12] = Cytotoxicity against human MDA-MB-435 cells assessed as cell viability at 0.3 to 100 uM after 24 hrs by MTT assay; type: cell-based; conditions: read-out: Activity; procedure, shortened: as §2
[13] = system: Salmonella enteritidis; experiment: Antibacterial activity against Salmonella enteritidis AFLB 81 up to 250 uM after 24 hrs by liquid growth inhibition assay; type: functional, organism-based; conditions: Salmonella enterica subsp. enterica serovar Enteritidis; procedure, shortened: as §1
[14] = system: Enterococcus faecalis; experiment: Antibacterial activity against Enterococcus faecalis ATCC 19433; type: functional, organism-based
[15] = system: Salmonella enteritidis; experiment: Antibacterial activity against Salmonella enteritidis AFLB 41 up to 250 uM after 24 hrs by liquid growth inhibition assay; type: functional, organism-based; conditions: Salmonella enterica subsp. enterica serovar Enteritidis; procedure, shortened: as §1
[16] = system: Salmonella enterica subsp. enterica serovar Montevideo; experiment: Antibacterial activity against Salmonella montevideo 20 up to 250 uM after 24 hrs by liquid growth inhibition assay; type: functional; procedure, shortened: as §1
[17] = system: Escherichia coli; experiment: Antibacterial activity against Escherichia coli MC4100 up to 250 uM after 24 hrs by liquid growth inhibition assay; type: functional, organism-based; procedure, shortened: as §1
[18] = system: Salmonella enteritidis; experiment: Antibacterial activity against Salmonella enteritidis ATCC 13076 up to 250 uM after 24 hrs by liquid growth inhibition assay; type: functional, organism-based; conditions: Salmonella enterica subsp. enterica serovar Enteritidis; procedure, shortened: as §1
[19] = Thermostability in boiling water after 3 hrs; type: physicochemical; conditions: buffer
[20] = system: Salmonella enterica subsp. enterica serovar Newport; experiment: Inhibition of oxygen consumption in Salmonella newport clinical isolate at 30 uM after 35 mins by Gilson Clarke oxygraph analysis; type: functional
Procedure, shortened: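 Cells were held 35 min at 37 °C with peptide at the stated concentration. Respiration rate over the next 5 min was measured polarographically with a Clark electrode oxygraph at 37 °C. Results are percent of a peptide-free control; three independent experiments, mean ± SD.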

[21] = Stability of the compound at 150 uM after 30 mins by RP-HPLC analysis in the presence of pepsin; type: ADME; conditions: 0.5 h
Procedure, shortened: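 Peptide (150 µM) was incubated at 37 °C with pepsin (4% w/w) in 0.1 N HCl. Aliquots taken at 0 and 30 min were quenched into 0.1 N NaOH/70% methanol and centrifuged. Supernatant was analysed by C18 RP-HPLC (15–50% isopropanol/water, 0.05% TFA, 35 min, UV 220 nm). Fragments were identified by MALDI-TOF.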

[22] = Bactericidal activity against Salmonella newport clinical isolate after 24 hrs; type: functional, Salmonella enterica subsp. enterica serovar Newport; conditions: Salmonella enterica
Procedure, shortened: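 For MBC, 10 µL from each clear well of the 24 h, 37 °C LB broth-dilution plate was spread on LB agar and incubated 24 h at 37 °C. MBC was the lowest concentration giving no growth on agar.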

[23] = Antibacterial activity against Salmonella newport clinical isolate after 24 hrs by liquid growth inhibition assay; type: functional, Salmonella enterica subsp. enterica serovar Newport; conditions: Salmonella enterica; procedure, shortened: as §1
[24] = Stability of the compound at 200 uM after overnight incubation by spot on lawn method in the presence of chymotrypsin; type: ADME

SMILES	Activity [1]	Activity [2]	Activity [3]	Activity [4]	viability at 24 h, up to 100 µM [5] [%]	Activity [6]	Activity [7]	Activity [8]	Activity [9]	Activity [10]	Activity [11]	viability at 24 h, up to 100 µM [12] [%]	Activity [13]	Activity [14]	Activity [15]	Activity [16]	Activity [17]	Activity [18]	other results
CC[C@H](C)[C@H](NC(=O)[C@@H]1CCCN1C(=O)CNC(=O)CNC(=O)[C@H](CCCNC(=N)N)NC(=O)CNC(=O)[C@@H](NC(=O)[C@H](Cc1ccccc1)NC(=O)[C@H](Cc1ccc(O)cc1)NC(=O)[C@@H]1CSSC[C@H](N)C(=O)NCC(=O)N[C@@H](C)C(=O)N[C@@H](Cc2ccccc2)C(=O)N[C@@H](Cc2cnc[nH]2)C(=O)N[C@@H](C(C)C)C(=O)N2CCC[C@H]2C(=O)N1)C(C)C)C(=O)N[C@@H](CO)C(=O)N[C@@H](Cc1ccccc1)C(=O)O (H-CGAFHVPCYFVGRGGPISF-OH; disulfide 1-8)	inactive	inactive	inactive	inactive	> 90	inactive	inactive	inactive	inactive	inactive	inactive	> 90	inactive	inactive	inactive	inactive	inactive	inactive	
CC[C@H](C)[C@H](NC(=O)[C@@H]1CCCN1C(=O)[C@@H](NC(=O)CNC(=O)[C@H](CCCNC(=N)N)NC(=O)CNC(=O)[C@@H](NC(=O)[C@H](Cc1ccccc1)NC(=O)[C@H](Cc1ccc(O)cc1)NC(=O)[C@@H]1CSSC[C@H](N)C(=O)NCC(=O)N[C@@H](C)C(=O)NCC(=O)N[C@@H](Cc2ccccc2)C(=O)N[C@@H](Cc2cnc[nH]2)C(=O)N[C@@H](C(C)C)C(=O)N2CCC[C@H]2C(=O)N1)C(C)C)[C@@H](C)O)C(=O)N[C@@H](CO)C(=O)N[C@@H](Cc1ccccc1)C(=O)N[C@@H](Cc1ccc(O)cc1)C(=O)NCC(=O)O (H-CGAGFHVPCYFVGRGTPISFYG-OH; disulfide 1-9)	inactive	inactive	inactive	inactive	> 90	inactive		inactive	inactive	inactive	inactive	> 90	inactive	inactive	inactive	inactive	inactive	inactive	Stability [19]: Unstable; inhibition [20]: inactive; Stability [21]: Unstable; MBC [22]: 62.5 µM (≈ 146 µg/mL); MIC [23]: 30 µM (≈ 70 µg/mL); Stability [24]: Unstable
CC[C@H](C)[C@H](NC(=O)CNC(=O)[C@@H](NC(=O)[C@H](Cc1ccccc1)NC(=O)[C@H](Cc1ccc(O)cc1)NC(=O)[C@@H]1CSSC[C@H](N)C(=O)NCC(=O)N[C@@H](C)C(=O)NCC(=O)N[C@@H](CCCCN)C(=O)N[C@@H](C(C)C)C(=O)N2CCC[C@H]2C(=O)N1)C(C)C)C(=O)NCC(=O)N[C@H](C(=O)N1CCC[C@H]1C(=O)N[C@H](C(=O)N[C@@H](CO)C(=O)N[C@@H](Cc1ccccc1)C(=O)N[C@@H](CCC(=O)O)C(=O)NCC(=O)O)[C@@H](C)CC)[C@@H](C)O (H-CGAGKVPCYFVGIGTPISFEG-OH; disulfide 1-8)	inactive	inactive	inactive	inactive	75	inactive	inactive	inactive	inactive	inactive	inactive	75	inactive	inactive	inactive	inactive	inactive	inactive	
CC[C@H](C)[C@H](NC(=O)CNC(=O)[C@@H](NC(=O)[C@H](Cc1ccccc1)NC(=O)[C@H](Cc1ccc(O)cc1)NC(=O)[C@@H]1CSSC[C@H](N)C(=O)NCC(=O)N[C@@H](C)C(=O)N[C@@H](CCCCN)C(=O)N[C@@H](Cc2cnc[nH]2)C(=O)N[C@@H](C(C)C)C(=O)N2CCC[C@H]2C(=O)N1)C(C)C)C(=O)NCC(=O)N[C@H](C(=O)N1CCC[C@H]1C(=O)N[C@H](C(=O)N[C@@H](CO)C(=O)N[C@@H](Cc1ccccc1)C(=O)N[C@@H](CCC(=O)O)C(=O)O)[C@@H](C)CC)[C@@H](C)O (H-CGAKHVPCYFVGIGTPISFE-OH; disulfide 1-8)	inactive	inactive	inactive	inactive	75	inactive	inactive	inactive	inactive	inactive	inactive		inactive	inactive	inactive	inactive	inactive	inactive	
CC[C@H](C)[C@@H]1NC(=O)[C@@H]2CCCN2C(=O)CNC(=O)CNC(=O)[C@H](CCCNC(=N)N)NC(=O)CNC(=O)[C@H](C(C)C)NC(=O)[C@H](Cc2ccccc2)NC(=O)[C@H](Cc2ccc(O)cc2)NC(=O)[C@@H]2CSSC[C@H](NC(=O)[C@H](CCC(=O)O)NC1=O)C(=O)NCC(=O)N[C@@H](C)C(=O)NCC(=O)N[C@@H](Cc1cnc[nH]1)C(=O)N[C@@H](C(C)C)C(=O)N1CCC[C@H]1C(=O)N2 (cyclo(AGHVPCYFVGRGGPIECG); disulfide 6-17)	inactive	inactive	inactive	inactive	> 90	inactive	inactive	inactive	inactive	inactive	inactive	> 90	inactive	inactive	inactive	inactive	inactive	inactive	

From ChEMBL document CHEMBL1944538, “Synthetic peptides derived from the sequence of a lasso peptide microcin J25 show antibacterial activity” (Bioorg Med Chem, 2012)
